Experimental findings from ChEMBL document CHEMBL1135620, “Cyclosporins: structure-activity relationships for the inhibition of the human FPR1 formylpeptide receptor” (J Med Chem, 2002) are described below.

In experiment [1] the target is T1, fMet-Leu-Phe receptor (Homo sapiens) (UniProt P21462).
T1 sequence (whole entry): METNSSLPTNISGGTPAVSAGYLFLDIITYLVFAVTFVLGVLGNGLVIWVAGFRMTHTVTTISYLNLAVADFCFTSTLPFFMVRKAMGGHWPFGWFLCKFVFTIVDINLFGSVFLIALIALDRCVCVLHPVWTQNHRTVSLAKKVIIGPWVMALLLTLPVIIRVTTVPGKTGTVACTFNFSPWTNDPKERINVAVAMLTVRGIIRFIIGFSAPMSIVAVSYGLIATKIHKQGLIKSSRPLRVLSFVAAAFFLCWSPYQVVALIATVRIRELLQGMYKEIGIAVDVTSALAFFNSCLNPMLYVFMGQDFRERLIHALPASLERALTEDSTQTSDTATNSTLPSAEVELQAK
The experiment can be described thus: Inhibitory activity against Human formylpeptide receptor (FPR) of human leukemia HL-60 cells. The format is cell-based. In outline: (§1)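 HL-60 cells differentiated 48 h with 0.2 mM dibutyryl cAMP, washed, then treated with 5 μM cytochalasin B (5–10 min, 37 °C). Stimulated 10 min with 30 nM f-MLF. N-acetyl-β-D-glucosaminidase release read at 410 nm on p-nitrophenyl substrate after spontaneous-release subtraction. Duplicate wells; IC20/IC50 as mean ± SD of independent experiments.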

The next experiment addresses T2, fMet-Leu-Phe receptor (Homo sapiens, UniProt P21462).
T2 sequence (P21462 whole entry): T1 sequence (whole entry)
Briefly: Inhibitory activity against human formylpeptide receptor (FPR) of human leukemia HL-60 cells. It counts as cell-based. The essentials: as §1

A word on the IC20: it is the concentration at which the effect reaches the 20% level. What is called IC50 is the midpoint of a concentration-inhibition curve. Read a high IC50 as a need for much substance. `C/C=C/C[C@@H](C)[C@@H](O)C1NC(=O)[C@H](C(C)C)N(C)C(=O)[C@H](CC(C)C)N(C)C(=O)[C@H](CC(C)C)N(C)C(=O)[C@@H](C)NC(=O)[C@H](C)NC(=O)[C@@H](CC(C)C)N(C)C(=O)[C@@H](C(C)C)NC(=O)[C@@H](CC(C)C)N(C)C(=O)CN(C)C(=O)[C@H]([C@@H](C)O)NC1=O` (some centres not stated) came in with an IC20 in experiment [1] of 1.5 µM. This molecule returned an IC50 against fMet-Leu-Phe receptor (hl-60) of 5.5 µM.

As for `C/C=C/C[C@@H](C)[C@@H](O)[C@H]1C(=O)N[C@@H](CC)C(=O)N(C)CC(=O)N(C)[C@@H](CC(C)C)C(=O)N[C@@H](C(C)C)C(=O)N[C@@H](CC(C)C)C(=O)N[C@@H](C)C(=O)N[C@H](C)C(=O)N(C)[C@@H](CC(C)C)C(=O)N[C@@H](CC(C)C)C(=O)N(C)[C@@H](C(C)C)C(=O)N1C`, the midpoint of inhibition on fMet-Leu-Phe receptor, the IC50, lay at 1.8 µM.

In turn, `C/C=C/C[C@@H](C)[C@@H](O)[C@H]1C(=O)N[C@@H](CC)C(=O)N(C)CC(=O)N(C)[C@H](CC(C)C)C(=O)N[C@H](C(C)C)C(=O)N(C)[C@H](CC(C)C)C(=O)N[C@@H](C)C(=O)N[C@H](C)C(=O)N(C)[C@@H](CC(C)C)C(=O)N(C)[C@@H](CC(C)C)C(=O)N(C)[C@H]([C@H](C)CC)C(=O)N1C` had an IC20 in experiment [1] of 0.29 µM. Moreover, the half-inhibitory concentration (IC50) on fMet-Leu-Phe receptor (hl-60) was determined as 1.57 µM.

For `C/C=C/C[C@@H](C)[C@@H](O)[C@H]1C(=O)N[C@@H](CCC)C(=O)N(C)CC(=O)N(C)[C@@H](CC(C)C)C(=O)N[C@@H](C(C)C)C(=O)N(C)[C@@H](CC(C)C)C(=O)N[C@@H](C)C(=O)N[C@H](C)C(=O)N[C@@H](CC(C)C)C(=O)N(C)[C@@H](CC(C)C)C(=O)N(C)[C@@H](C(C)C)C(=O)N1C`, the concentration for half-maximal inhibition (IC50) against fMet-Leu-Phe receptor is over 10 µM.

The molecule `C/C=C/C[C@@H](C)[C@@H](O)[C@H]1C(=O)N[C@@H]([C@@H](C)O)C(=O)N(C)CC(=O)N(C)[C@@H](CC(C)C)C(=O)N[C@@H](CC(C)C)C(=O)N(C)[C@@H](CC(C)C)C(=O)N[C@@H](C)C(=O)N[C@](O)(C(C)C)C(=O)N(C)[C@@H](CC(C)C)C(=O)N[C@@H](CC(C)C)C(=O)N(C)[C@@H](C(C)C)C(=O)N1C` showed an IC50 at fMet-Leu-Phe receptor of 0.57 µM.

At fMet-Leu-Phe receptor, `C/C=C/C[C@@H](C)[C@@H](O)[C@H]1C(=O)N[C@@H](CC)C(=O)N(C)CC(=O)N(C)[C@@H](CC(C)C)C(=O)N[C@@H](C(C)C)C(=O)N(C)[C@@H](CC(C)C)C(=O)N[C@@H](C)C(=O)N[C@H](C)C(=O)N[C@@H](CC(C)C)C(=O)N(C)[C@@H](CC(C)C)C(=O)N(C)[C@@H](C(C)C)C(=O)N1C` yielded a 50% inhibitory concentration (IC50) of 3 µM.

At fMet-Leu-Phe receptor, `C/C=C/C[C@@H](C)C[C@H]1C(=O)N[C@@H](CC)C(=O)N(C)CC(=O)N(C)[C@@H](CC(C)C)C(=O)N[C@@H](C(C)C)C(=O)N(C)[C@@H](CC(C)C)C(=O)N[C@@H](C)C(=O)N[C@H](C)C(=O)N(C)[C@@H](CC(C)C)C(=O)N(C)[C@@H](CC(C)C)C(=O)N(C)[C@@H](C(C)C)C(=O)N1C` showed an IC50 of over 10 µM.

`C/C=C/C[C@@H](C)[C@@H](O)[C@H]1C(=O)N[C@@H](CCC)C(=O)N(C)CC(=O)N(C)[C@@H](CC(C)C)C(=O)N[C@@H](C(C)C)C(=O)N[C@@H](CC(C)C)C(=O)N[C@@H](C)C(=O)N[C@H](C)C(=O)N(C)[C@@H](CC(C)C)C(=O)N(C)[C@@H](CC(C)C)C(=O)N(C)[C@@H](C(C)C)C(=O)N1C` had a concentration for half-maximal inhibition (IC50) on fMet-Leu-Phe receptor of over 10 µM.

In turn, `C/C=C/C[C@@H](C)[C@@H](O)[C@H]1C(=O)N[C@@H]([C@@H](C)O)C(=O)N(C)CC(=O)N(C)[C@@H](CC(C)C)C(=O)N[C@@H](C(C)C)C(=O)N(C)[C@@H](CC(C)C)C(=O)N[C@@H](C)C(=O)N[C@](O)(C(C)C)C(=O)N(C)[C@@H](CC(C)C)C(=O)N[C@@H](CC(C)C)C(=O)N(C)[C@@H](C(C)C)C(=O)N1C` had an IC50 at fMet-Leu-Phe receptor of 2.5 µM.

For the molecule `C/C=C/C[C@@H](C)[C@@H](O)[C@H]1C(=O)N[C@@H](CCC)C(=O)N(C)CC(=O)N(C)[C@@H](CC(C)C)C(=O)N[C@@H](C(C)C)C(=O)N(C)[C@@H](CC(C)C)C(=O)N[C@@H](C)C(=O)N[C@H](C)C(=O)N(C)[C@@H](CC(C)C)C(=O)N[C@@H](CC(C)C)C(=O)N(C)[C@@H](C(C)C)C(=O)N1C`, at fMet-Leu-Phe receptor, the half-inhibitory concentration (IC50) was over 3 µM.

`C/C=C/C[C@@H](C)[C@@H](O)C1NC(=O)[C@H](C(C)C)N(C)C(=O)[C@H](CC(C)C)N(C)C(=O)[C@H](CC(C)C)N(C)C(=O)[C@@H](C)NC(=O)[C@H](C)NC(=O)[C@@H](CC(C)C)N(C)C(=O)[C@@H](C(C)C)NC(=O)[C@@H](CC(C)C)N(C)C(=O)CN(C)C(=O)[C@H](C(C)C)NC1=O` (some centres not stated): in experiment [1], it took 2 µM to reach the 20% level (IC20). The IC50 against fMet-Leu-Phe receptor (hl-60) is over 10 µM.

As for `C/C=C/C[C@@H](C)[C@@H](O)C1NC(=O)[C@H](C(C)C)N(C)C(=O)[C@H](CC(C)C)N(C)C(=O)[C@H](CC(C)C)N(C)C(=O)[C@@H](C)NC(=O)[C@H](C)NC(=O)[C@@H](CC(C)C)N(C)C(=O)[C@@H](C(C)C)NC(=O)[C@@H](CC(C)C)N(C)C(=O)CN(C)C(=O)[C@H](CC)NC1=O` (some centres not stated), it took 1.9 µM to reach the 20% level in experiment [1] (IC20). Further, at fMet-Leu-Phe receptor (hl-60), the 50% inhibitory concentration (IC50) was found to be 6.45 µM.

On to `C/C=C/C[C@@H](C)[C@@H](O)[C@H]1C(=O)N[C@@H](C(C)C)C(=O)N(C)CC(=O)N(C)[C@@H](CC(C)C)C(=O)N[C@@H](C(C)C)C(=O)N(C)[C@@H](CC(C)C)C(=O)N[C@@H](C)C(=O)N[C@H](C)C(=O)N(C)[C@@H](CC(C)C)C(=O)N[C@@H](CC(C)C)C(=O)N(C)[C@@H](C(C)C)C(=O)N1C`, for which, on fMet-Leu-Phe receptor, the IC50 is over 3 µM.
